Experimental data collected from several papers.

Structure (SMILES)	test	system	setting	endpoint	value
COc1ccnc(-c2nc3ccccn3c2Nc2ccc(F)cc2)c1	metabolic stability	rat, hepatocytes		hepatocyte CLint	190 µL/min/10⁶ cells
Cc1ccc(C(=O)N(CCCN)[C@@H](c2oc3cc(Cl)ccc3c(=O)c2Cc2ccccc2)C(C)C)cc1		human, plasma	intravenous, 2 mg/m², single dose, patients, infusion	clearance	26.6 mL/min
c1ccc(C2CCN(c3nc(-c4cnn5cccnc45)nc4ccccc34)C2)nc1 (stereo not shown)	metabolic stability	human, liver microsomes		microsomal CLint	47 µL/min/mg
CN(c1ccc(F)cc1)c1c(-c2cccc(F)n2)nc2ccccn12	metabolic stability	rat, hepatocytes		hepatocyte CLint	> 300 µL/min/10⁶ cells
CCNCCCNC/C=C\CNCCCNCC		human, plasma	intravenous, 150 mg, patients, infusion	clearance	5910 mL/min
c1ccc(-c2nc(NCc3nc4ccccc4o3)c3ccccc3n2)nc1	metabolic stability	human, liver microsomes		microsomal CLint	47 µL/min/mg
c1cnc2ccc(Nc3nc(NC4CC4)c4nc[nH]c4n3)cc2c1		human, plasma	oral, 100 mg/m², patients	CL/F	35.1 L/h
Fc1ccc(Nc2c(-c3cccc(F)n3)nc3ccccn23)cc1	metabolic stability	rat, hepatocytes		hepatocyte CLint	> 300 µL/min/10⁶ cells
COc1cc(C(=O)NC2CCN(C)CC2)c(F)cc1Nc1ncc(C(F)(F)F)c(Oc2cccc3c2C(=O)N(C)C3)n1		human, plasma	oral, 25 mg, multiple doses, once daily, patients	CL/F	8.34 L/h
OC[C@H]1O[C@@H](c2ccc(Cl)c(Cc3ccc(O[C@H]4CCOC4)cc3)c2)[C@H](O)[C@@H](O)[C@@H]1O		human, urine	oral, 10 mg, single dose	renal clearance	24.5 mL/min
